The source of these data is ChEMBL document CHEMBL1134307, “trans-4-[4-(Methoxyphenyl)cyclohexyl]-1-arylpiperazines: a new class of potent and selective 5-HT(1A) receptor ligands as conformationally constrained analogues of 4-[3-(5-methoxy-1,2,3,4-tetrahydronaphthalen-1-yl)propyl]-1-arylpiperazines” (J Med Chem, 2001).

Test [1] deals with T1, Alpha-1D adrenergic receptor (Homo sapiens, UniProt P25100).
T1 sequence (P25100 whole entry): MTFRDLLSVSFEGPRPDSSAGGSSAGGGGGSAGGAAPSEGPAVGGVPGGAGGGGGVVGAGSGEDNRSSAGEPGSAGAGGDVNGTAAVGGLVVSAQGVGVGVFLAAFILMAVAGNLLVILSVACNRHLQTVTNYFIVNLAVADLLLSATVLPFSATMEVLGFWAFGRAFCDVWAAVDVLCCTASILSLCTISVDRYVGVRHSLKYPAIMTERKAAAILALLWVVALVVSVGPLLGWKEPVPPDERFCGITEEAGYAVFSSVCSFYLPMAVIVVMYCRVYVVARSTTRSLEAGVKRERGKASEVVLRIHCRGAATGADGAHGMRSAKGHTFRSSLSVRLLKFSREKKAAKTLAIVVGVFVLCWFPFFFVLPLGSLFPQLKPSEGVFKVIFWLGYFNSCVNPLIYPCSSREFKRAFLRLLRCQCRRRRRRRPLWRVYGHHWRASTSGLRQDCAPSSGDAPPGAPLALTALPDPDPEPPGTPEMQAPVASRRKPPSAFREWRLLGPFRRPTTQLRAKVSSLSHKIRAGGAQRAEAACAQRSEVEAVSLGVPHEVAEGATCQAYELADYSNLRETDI
As to the kind of experiment: Binding affinity towarda alpha-1D adrenergic receptor. The gist of the method:
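Membranes from CHO cells stably expressing each human α1-adrenoceptor subtype, incubated in 50 mM Tris pH 7.4 with 0.2 nM [3H]prazosin and competing drugs (1 pM–10 µM), 30 min at 25 °C. Nonspecific binding with 10 µM phentolamine. Stopped with ice-cold Tris and filtration through 0.2% PEI-pretreated filters.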

Test [2] deals with T2, 5-hydroxytryptamine receptor 1A (Rattus norvegicus, UniProt P19327).
T2 sequence (P19327 whole entry): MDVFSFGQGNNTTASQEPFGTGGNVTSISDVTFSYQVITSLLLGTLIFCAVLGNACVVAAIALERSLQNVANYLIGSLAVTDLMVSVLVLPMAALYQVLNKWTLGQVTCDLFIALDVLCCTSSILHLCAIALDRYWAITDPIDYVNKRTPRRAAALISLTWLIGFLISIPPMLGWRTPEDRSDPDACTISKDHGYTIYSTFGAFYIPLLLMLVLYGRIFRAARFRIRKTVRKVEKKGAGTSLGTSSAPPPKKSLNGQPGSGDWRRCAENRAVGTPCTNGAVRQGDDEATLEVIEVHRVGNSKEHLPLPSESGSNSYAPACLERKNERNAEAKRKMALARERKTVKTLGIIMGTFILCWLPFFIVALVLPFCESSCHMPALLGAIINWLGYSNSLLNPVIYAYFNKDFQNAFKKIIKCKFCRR
Nature of the test: Binding was determined on 5-hydroxytryptamine 1A receptor in rat hippocampal membranes. It is filed as cell membranes, Hippocampus. The gist of the method: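 Hippocampus from male Wistar Hannover rats, homogenized in 50 mM Tris pH 7.6, washed, and preincubated 10 min at 37 °C. Ki given as mean ± SEM.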

In test [3] the target is T3, Adrenergic receptor alpha-1 (Rattus norvegicus, UniProt P15823+P23944+P43140).
T3 sequence (P15823 whole entry): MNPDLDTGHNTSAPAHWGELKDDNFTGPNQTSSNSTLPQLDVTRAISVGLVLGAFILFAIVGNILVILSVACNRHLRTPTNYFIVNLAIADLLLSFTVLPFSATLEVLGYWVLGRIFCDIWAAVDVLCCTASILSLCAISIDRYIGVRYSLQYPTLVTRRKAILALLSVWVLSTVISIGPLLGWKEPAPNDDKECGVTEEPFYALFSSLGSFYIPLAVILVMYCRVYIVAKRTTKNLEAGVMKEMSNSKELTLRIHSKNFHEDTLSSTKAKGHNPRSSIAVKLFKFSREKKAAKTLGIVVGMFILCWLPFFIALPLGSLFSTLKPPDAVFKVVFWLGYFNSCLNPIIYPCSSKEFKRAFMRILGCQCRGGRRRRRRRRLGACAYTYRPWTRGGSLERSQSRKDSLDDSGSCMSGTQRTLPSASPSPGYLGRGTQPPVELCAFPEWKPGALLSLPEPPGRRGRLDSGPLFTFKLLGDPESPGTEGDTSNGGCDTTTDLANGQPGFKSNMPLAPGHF
T3 sequence (P23944 whole entry): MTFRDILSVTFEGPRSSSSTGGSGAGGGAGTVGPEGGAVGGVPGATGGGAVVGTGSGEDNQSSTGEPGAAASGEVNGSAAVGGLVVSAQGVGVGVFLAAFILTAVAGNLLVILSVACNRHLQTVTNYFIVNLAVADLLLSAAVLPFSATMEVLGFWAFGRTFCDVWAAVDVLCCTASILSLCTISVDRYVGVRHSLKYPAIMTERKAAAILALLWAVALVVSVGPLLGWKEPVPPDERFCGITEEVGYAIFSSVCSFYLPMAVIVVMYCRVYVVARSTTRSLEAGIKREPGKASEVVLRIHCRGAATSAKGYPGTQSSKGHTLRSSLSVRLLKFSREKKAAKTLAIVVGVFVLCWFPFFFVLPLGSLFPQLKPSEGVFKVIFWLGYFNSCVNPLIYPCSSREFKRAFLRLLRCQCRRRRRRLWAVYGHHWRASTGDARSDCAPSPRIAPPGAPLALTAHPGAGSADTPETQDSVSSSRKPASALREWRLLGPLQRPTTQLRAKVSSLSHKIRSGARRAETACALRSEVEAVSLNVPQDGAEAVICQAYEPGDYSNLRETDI
T3 sequence (P43140 whole entry): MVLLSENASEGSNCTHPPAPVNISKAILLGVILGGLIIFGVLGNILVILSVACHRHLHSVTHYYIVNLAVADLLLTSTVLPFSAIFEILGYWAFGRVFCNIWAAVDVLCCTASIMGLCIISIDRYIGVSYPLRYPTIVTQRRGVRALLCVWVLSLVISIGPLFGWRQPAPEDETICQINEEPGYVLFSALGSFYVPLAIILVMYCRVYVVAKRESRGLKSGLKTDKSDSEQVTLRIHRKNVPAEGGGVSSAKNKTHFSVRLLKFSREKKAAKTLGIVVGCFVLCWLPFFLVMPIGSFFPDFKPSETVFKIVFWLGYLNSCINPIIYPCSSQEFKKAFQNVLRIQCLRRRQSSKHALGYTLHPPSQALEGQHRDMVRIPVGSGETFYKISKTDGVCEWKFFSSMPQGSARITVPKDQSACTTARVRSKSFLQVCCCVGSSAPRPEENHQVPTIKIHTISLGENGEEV
As to the kind of experiment: Binding affinity towards alpha-1 adrenergic receptor in rat cortical membranes. The test is classed as cell membranes.

As usually defined, the Ki is a dissociation constant, usually derived from enzyme kinetics or from competition with a known ligand. As to `COc1cccc2c(CCCN3CCN(c4ccccn4)CC3)cccc12`, the values for the Ki in test [1], in test [2] and in test [3] were 12.6 nM, 0.38 nM and 833 nM, respectively.

On to `COc1cccc2c1CCCC2CCCN1CCN(c2ccccn2)CC1` (stereo unspecified), for which the figures for the Ki in test [1], in test [2] and in test [3] were 5.95 nM, 0.48 nM and 55 nM, respectively.

Take `COc1cccc(C2CCC(N3CCN(c4ccccc4OC)CC3)CC2)c1` (stereo in doubt; trans): the Ki in test [1] was determined as 4.49 nM; in test [2] it was 0.02 nM; in test [3] it was 312 nM.

In the case of `COc1cccc2c(CCCNCCOc3ccccn3)cccc12`, the inhibition constant (Ki) in test [1] came out at 83.2 nM; in test [2] it was 0.19 nM; in test [3], 1300 nM.

As to `COc1cccc(C2CCC(NCCOc3ccccn3)CC2)c1` (stereo in doubt), the Ki in test [1] is 142 nM; in test [2], 17 nM; in test [3], over 850 nM.

Turning to `COc1cccc2c1CCCC2CCCNCCOc1ccccn1` (stereo unspecified), the Ki worked out at 12.7 nM in test [1], 0.54 nM in test [2] and 83 nM in test [3].

On to `COc1cccc(C2CCC(N3CCN(c4ccccn4)CC3)CC2)c1` (trans isomer), for which the figures for the Ki in test [1], in test [2] and in test [3] were 118 nM, 0.028 nM and 767 nM, respectively.
